# Source: PubChem BioAssay
# CHO parental Ca: signal in parental CHO cells, OX1R antagonist counter-screen; hit rate 0.63% among 330,000; inhibition, % at 5.6 µM; parental CHO-K1, ATP-induced calcium, Fluo-8 fluorescence;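 active = inhibition above that plate's mean sample inhibition plus 3 SD, cut at about 26% in these data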
#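 Test system: untransfected parental CHO cell line; also added: ATP stimulus; dosing: 5.6 µM, single dose; signal: calcium-sensitive Fluo-8 fluorescence; measure: percent inhibition of ATP-evoked calcium rise, normalized to controls; benchmarks: low control ATP plus DMSO, high control DMSO only; replication: one well per compound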
# TAAR1 agonist: human TAAR1 agonism; Q96RJ0; CHO RD-HGA16 TAAR1, Fluo-8 calcium fluorescence; vehicle wells 0%, saturating PEA agonist 100%; activation, % at 3 µM; hit rate 0.99% among 360,000; AID 624467;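 active = activation above the mean activation of all test compounds in the run plus 3 SD, cut at about 38% in these data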
#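 Test system: RD-HGA16 (CHO) cells co-expressing Gα16 and hTAAR1 / Benchmarks: DMSO vehicle as 0%, PEA at EC100 as 100% / Repeats: no replicates (n 1) / Measure: % activation from peak over basal fluorescence ratio, DMSO-to-PEA scaled / Timing: 17-24 h plating, Fluo-8 75 min 37 °C, 30 min RT / Technique: kinetic Fluo-8 calcium fluorescence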
# TAAR1 antagonist: antagonists of human TAAR1 | CHO RD-HGA16 TAAR1, Fluo-8 calcium fluorescence, antagonist | AID 624466 | inhibition, % at 3 µM | hit rate 1.5% among 360,000;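 active = inhibition above a per-plate cutoff, the mean inhibition of test compounds on that plate plus 3 SD, cut at about 49% in these data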
#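 Assay system: CHO-derived RD-HGA16 cells stably expressing human TAAR1 plus Gα16. Timing: 140 s kinetic read after compound, 140 s after agonist. Technique: kinetic Fluo-8 calcium fluorescence measurement. Measure: % inhibition of agonist calcium response.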
# GPR7 antag: human neuropeptides B/W receptor 1 antagonism | inhibition, % at 4.4 µM | P48145 | hit rate 1.1% among 290,000 | GPR7-expressing cells, fluorescence antagonist assay; in the data active = inhibition above about 16%, passing the limit was not always enough;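 note: cells stimulated with the agonist NPW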
# OX1R antag-1: blocks the human orexin 1 receptor | OX1R-expressing cells, FRET antagonist read-out | O43613 | hit rate 1.8% among 330,000 | inhibition, % at 6.6 µM | AID 485270; in the data active = inhibition mostly above about 38%, no sharp cut-off; inactive = mostly below about 40%
# Target sequence (O43613 whole entry, looked up): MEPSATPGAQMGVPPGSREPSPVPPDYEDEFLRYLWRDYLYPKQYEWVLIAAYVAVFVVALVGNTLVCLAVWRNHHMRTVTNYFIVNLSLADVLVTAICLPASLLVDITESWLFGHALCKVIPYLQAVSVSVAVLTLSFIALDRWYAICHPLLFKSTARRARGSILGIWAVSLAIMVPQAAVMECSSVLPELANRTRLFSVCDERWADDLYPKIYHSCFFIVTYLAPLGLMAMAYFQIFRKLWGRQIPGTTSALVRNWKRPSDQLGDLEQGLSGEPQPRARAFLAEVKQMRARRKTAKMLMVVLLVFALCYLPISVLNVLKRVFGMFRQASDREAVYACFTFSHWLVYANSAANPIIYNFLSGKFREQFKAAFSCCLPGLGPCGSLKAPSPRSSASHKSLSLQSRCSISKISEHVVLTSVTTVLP
# OX1R antag-2: human HCRTR1 antagonism | inhibition, % at 5 µM | AID 434989 | CHO/OX1R cells, Fluo-8 calcium fluorescence, orexin A | hit rate 0.43% among 330,000;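 active = inhibition above its plate's threshold, mean inhibition of all tested compounds on the plate plus 3 SD, cut at about 37% in these data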
# Hits are given with their value; . = inactive; / = not tested or not shown. In the library only some 4.6% were active in any assay of this set; here they are far more common.
SMILES,CHO parental Ca,TAAR1 agonist,TAAR1 antagonist,GPR7 antag,OX1R antag-1,OX1R antag-2
O=C(Nc1ccc(OCc2ccccc2)cc1)c1ccccc1,.,.,.,.,.,.
COc1cc(F)ccc1-c1csc(C(NC(C)=O)c2ccccc2)n1 (stereo unspecified),/,.,.,/,/,/
N#Cc1nc(COc2ccccc2)oc1NCCN1CCOCC1,.,.,.,.,.,.
NS(=O)(=O)c1ccc(N=Nc2ccc(=O)[nH]c2O)cc1,.,.,.,.,74,.
c1ccc(Nc2nc3ccccc3n3cnnc23)cc1,.,.,.,.,59.1,.
CCC(=O)Nc1ccc2c(c1)OC[C@@H](C)NC[C@@H](C)[C@@H](OC)CN(C)C2=O,/,.,.,/,/,/
Cc1c(C=NCCOCc2ccccc2)cnn1C,.,42,.,.,.,.
COc1ccccc1N1CCN(c2ccc3c(c2)S(=O)(=O)c2cccc(C(=O)NCc4ccc(F)cc4)c2C3=O)CC1,/,.,57,/,/,/
CN(C)C(=O)c1noc2cc([N+](=O)[O-])ccc12,.,.,.,.,52.4,.
CN(Cc1ccc(Cl)cc1)C(=O)c1ccc(S(=O)(=O)NCc2ccco2)cc1,.,.,.,/,33.9,.
O=C(C1CCC(=O)N1Cc1cccs1)N1CCOCC1 (stereo unspecified),.,.,.,.,.,.
CC(Cc1cccs1)NC(=S)Nc1ccc(Cl)cc1 (stereo unspecified),.,.,.,.,60,.
Cc1ccc(-c2cc(NC(=O)Cc3c[nH]c4ccccc34)ccc2N(C)c2cccnc2)cc1,/,.,.,/,/,/
O=C(C[C@H]1C/C=C\CC[C@H](Cc2ccc(F)cc2)C(=O)O[C@@H](c2ccccc2)CNC1=O)N[C@H](CO)Cc1ccccc1,.,52.7,56.4,/,.,.
Cc1ccc(OCc2nc3ccccc3n2C(C(=O)Nc2c(C)cccc2C)C2CC2)cc1 (stereo unspecified),/,.,.,/,/,/
CCCCCCCCN1C(=O)[C@@H](CC(=O)NCc2cccc(C(F)(F)F)c2)C[C@@]2(C(=O)OC)C1=C[C@H](C1CCCC1)O[C@@H]2C,/,.,.,/,/,/
NC(=O)c1ncn([C@@H]2O[C@H](C(=O)Nc3ccc(Oc4ccccc4)nc3)[C@@H](O)[C@H]2O)n1,/,.,.,/,/,/
O=C(Nc1ncc(Cc2ccc(SC(F)F)cc2)s1)c1ccccc1,.,44,.,.,.,.
CN(C)c1ccc(Sc2ccc3nc(N)nc(N)c3c2)cc1,/,44,.,/,/,/
O=C(NCCc1ccccc1)c1ccccc1NC(=O)C1CCCO1 (stereo unspecified),.,.,.,19.7,.,.
COc1ccc(CCN(C)C(=O)c2cc(S(=O)(=O)NCc3ccccc3)ccc2C)cc1OC,.,.,.,/,.,.
O=C(CCCc1c[nH]c2ccccc12)NCCc1c[nH]c2ccccc12,.,.,.,.,49,.
O=C(CNC(=O)c1ccc([N+](=O)[O-])cc1)c1ccccc1,.,/,/,.,47,.
O=C(NC1CCCCC1)c1ccc(-c2cn[nH]c2)c2ccoc12,/,.,.,/,/,/
C[C@@H]1CCCCO[C@@H](CN(C)C(=O)NC2CCCCC2)[C@@H](C)CN([C@H](C)CO)C(=O)c2cc(N(C)C)ccc2O1,/,.,.,/,/,/
SMILES,CHO parental Ca,TAAR1 agonist,TAAR1 antagonist,GPR7 antag,OX1R antag-1,OX1R antag-2
CN(C)c1ccc(/C=C/c2nc3ccccc3c(=O)n2-c2ccc(C(=O)O)cc2)cc1,64,.,.,.,.,83
COc1ccc(CNn2c(C)nc3ccccc3c2=O)cc1,.,.,.,.,.,.
COc1ccc(C(OCC(O)CN(C)C2CCCCC2)c2ccc(OC)cc2)cc1 (stereo unspecified),.,.,.,20,.,.
Cc1cccc2c1-c1sc(C(=O)Nc3cccc([N+](=O)[O-])c3C)cc1CO2,.,.,.,.,.,.
COc1ccc(CN2C(=O)C(CC(=O)NC(c3ccccc3)c3ccccc3)CC(C(=O)N(C(C)C)C(C)C)=C2C)cc1 (stereo unspecified),/,.,.,/,/,/
COc1ccc(CCNC(=O)CCS(=O)(=O)c2cccc3nsnc23)cc1OC,.,.,.,.,76.7,.
O=C(Nn1cnnc1)c1ccc([N+](=O)[O-])cc1Cl,.,.,.,/,.,.
C=CCN=C1NC(c2ccc(F)cc2)C(C(=O)OC)=C(C)N1C (stereo unspecified),/,.,.,/,/,/
O=C(CSc1nnc(Cn2nnc3ccccc32)o1)N(Cc1ccc(Cl)cc1)c1ccccc1,66.3,.,.,.,75.5,52.6
